Results: ChEMBL document CHEMBL1123298, “Novel 1,3-bis(aryloxy)propanes as leukotriene D4 antagonists” (1986)

system: Cavia porcellus; assay: In vivo antagonistic activity against leukotriene D4 (LTD4) in guinea pig lung; format: functional; conditions: read-out: ID50 (the source's name)
In short: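 Drug in propylene glycol given iv 10 min before LTD4 400 ng/kg iv; controls received solvent. Lung overflow volume read at 5 min; ID50 by inverse prediction, common-slope parallel line assay, 3-fold doses, 2–6 animals/dose.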

| Compound | ED50 [mg/kg] |
| --- | --- |
| CCCc1c(OCCCOc2cccc(NC(=O)C(=O)OCC)c2C#N)ccc(C(C)=O)c1O | 0.342 |
| CCCc1c(OCCCOc2cccc(NC(=O)CCC(=O)OCC)c2C#N)ccc(C(C)=O)c1O | 1.77 |
| CCCc1c(OCCCOc2cccc(NC(=O)CCC(=O)OCC)c2)ccc(C(C)=O)c1O | 1.28 |
| CCCc1c(OCC(O)COc2cccc(NC(=O)CC(=O)OCC)c2C#N)ccc(C(C)=O)c1O (stereo not given) | 0.64 |
| CCCc1c(OCC(O)COc2cccc(NC(=O)C(=O)OCC)c2C#N)ccc(C(C)=O)c1O (stereo not given) | 0.113 |
| CCCc1c(OCC(O)COc2ccc3c(=O)cc(C(=O)[O-])oc3c2CCC)ccc(C(C)=O)c1O.[Na+] (stereo not given) [FPL-55712 SODIUM SALT] | 0.153 |
| CCCc1c(OCCCOc2cccc(NC(=O)C(=O)OCC)c2)ccc(C(C)=O)c1O | 1.09 |
| CCCc1c(OCC(O)COc2cccc(NC(=O)C(=O)O)c2C#N)ccc(C(C)=O)c1O (stereo not given) | 1.8 |
| CCCc1c(OCC(O)COc2cccc(NC(=O)C(=O)OCC(C)(C)C)c2C#N)ccc(C(C)=O)c1O (stereo not given) | 0.461 |
| CCCc1c(NC(=O)C(=O)OCC)cccc1OCC(O)COc1ccc(C(C)=O)c(O)c1CCC (stereo not given) | 2.6 |
